The structures appear in SMILES notation. Converted amounts (≈) assume the structure as drawn. The source made the active and inactive calls. The rule behind the calls is not given here.

What all share (type): functional
Experiment [1] has as its system RAW264.7. Description: Antiinflammatory activity against LPS-stimulated mouse RAW264.7 cells assessed as reduction in COX-2 level at 10 uM relative to control. The essentials:
(§1)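 Immunoblot measured iNOS and COX-2 protein levels in RAW264.7 macrophages stimulated with LPS and treated at 10 μM. Levels are expressed as a percentage of cells given LPS alone.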

Another experiment deals with HeLa. The experiment is described as follows: Cytotoxicity against human HeLa cells by MTT assay. The following applies: read-out: ED50 (the source's name). A general note: Tetrazolium assays rely on reduction of a dye to a coloured formazan, in cell work by metabolically active cells.
A further experiment has as its system HEp-2. The experiment is described as follows: Cytotoxicity against human Hep2 cells by MTT assay. The conditions noted are these: read-out: ED50 (the source's name).
Another experiment concerns MCF7. The experiment is described as follows: Cytotoxicity against human MCF7 cells by MTT assay. The conditions noted are these: read-out: ED50 (the source's name).
The subject of experiment [2] is RAW264.7. Description: Antiinflammatory activity against LPS-stimulated mouse RAW264.7 cells assessed as reduction in iNOS level at 10 uM relative to control. Set-up: scale not given: the % may be the effect or the level left. The essentials: as §1
The next experiment concerns Daoy. The experiment is described as follows: Cytotoxicity against human DaOY cells by MTT assay. The following applies: read-out: ED50 (the source's name).

Regarding `C=C1C[C@H]2O[C@H]([C@H]3[C@@H]2[C@](C)(OC(C)=O)CC[C@@H]3C(C)C)[C@](C)(OC(=O)CCC)CC[C@@H]1O` [SIMPLEXIN A], the outcome with RAW264.7 [1] was inactive. The EC50 with HeLa was more than 20 µg/mL; in the experiment with HEp-2, 12.1 µg/mL (≈ 26.9 µM); in the experiment with MCF7 it was 12.1 µg/mL (≈ 26.8 µM); with Daoy, 10.4 µg/mL (≈ 23 µM). For the same molecule, in the experiment on RAW264.7 [2], the Activity is 15.9%.

In the case of `CCCC(=O)O[C@]1(C)CC[C@H](O)[C@@](C)(O)C[C@H]2O[C@@H]1[C@H]1[C@@H]2[C@](C)(OC(C)=O)CC[C@@H]1C(C)C` [SIMPLEXIN B], the EC50 with HeLa, in the experiment on HEp-2, in the experiment on MCF7 and in the experiment with Daoy was more than 20 µg/mL in each case.

Take `CCCC(=O)O[C@H]1[C@H](C(C)C)[C@@H]2[C@@H]([C@H]3C[C@](C)(O)[C@@H](OC(C)=O)CC[C@@](C)(OC(=O)CCC)[C@@H]2O3)[C@](C)(O)[C@@H]1OC(C)=O` [SIMPLEXIN C]: the EC50 in the experiment on HeLa, with HEp-2, in the experiment on MCF7 and in the experiment with Daoy was more than 20 µg/mL throughout.

Regarding `CCCC(=O)O[C@H]1[C@H](C(C)C)[C@@H]2[C@@H]([C@H]3C[C@](C)(O)[C@@H](OC(=O)CCC)CC[C@@](C)(OC(=O)CCC)[C@@H]2O3)[C@](C)(O)[C@@H]1OC(C)=O` [SIMPLEXIN D], in the experiment on RAW264.7 [1], the outcome was inactive. In addition, the EC50 with HeLa was more than 20 µg/mL; in the experiment with HEp-2, more than 20 µg/mL; with MCF7, 14.5 µg/mL (≈ 22.7 µM); in the experiment on Daoy it was 15.3 µg/mL (≈ 23.9 µM). In the experiment with RAW264.7 [2], the Activity is listed as 37.7%.

For `C=CC(=O)O[C@H]1CC[C@@](C)(OC(=O)CCC)[C@@H]2O[C@H](C[C@]1(C)O)[C@@H]1[C@H]2[C@@H](C(C)C)[C@H](OC(=O)CCC)[C@@H](OC(C)=O)[C@@]1(C)O` [SIMPLEXIN E], the Activity with RAW264.7 [1] is listed as 37.7%; with RAW264.7 [2], 4.8%. Besides, the EC50 amounted to 17.4 µg/mL (≈ 27.8 µM) in the experiment with HeLa, 10.7 µg/mL (≈ 17.2 µM) in the experiment on HEp-2, 7.19 µg/mL (≈ 11.5 µM) with MCF7 and 12.8 µg/mL (≈ 20.4 µM) with Daoy.

`CCCC(=O)O[C@]1(C)CC[C@H](OC(C)=O)[C@@](C)(O)C[C@H]2O[C@@H]1[C@@H]1[C@@H](C(C)C)[C@H](O)[C@@H](OC(C)=O)[C@@](C)(O)[C@@H]12` [SIMPLEXIN F]: the EC50 in the experiment with HeLa, in the experiment on HEp-2, with MCF7 and with Daoy was more than 20 µg/mL each time.

Turning to `CC(=O)O[C@H]1CC[C@@](C)(OC(C)=O)[C@@H]2O[C@H](C[C@]1(C)O)[C@@H]1[C@H]2[C@@H](C(C)C)[C@H](O)C[C@@]1(C)OC(C)=O` [SIMPLEXIN I], the EC50 in the experiment with HeLa, with HEp-2, in the experiment with MCF7 and with Daoy was more than 20 µg/mL each time.

Source of the values: ChEMBL document CHEMBL1152918, “Simplexins A-I, eunicellin-based diterpenoids from the soft coral Klyxum simplex” (2009).
